Laboratory results taken from publication PMC9790683 (Birth Defects Research, 2022).
Values joined by “and” are separate entries in the source; they are usually repeats but may differ in a detail not shown here. Identical values can stand only once. Like-named read-outs stand apart in the source and are kept apart here.

Experiments:
[1] = test system: human iPS cells (HYR0103, ATCC ACS‐1007); test: devTOX quickPredict; format: cell-based; settings: threshold 0.85, 48 hours; for TP: cell viability; for dTP: o/c ratio
Method in brief: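 Human iPS cells exposed across a concentration range. Ornithine and cystine abundance measured, and ornithine/cystine ratio calculated at each concentration. dTP is the concentration, interpolated from the ratio response curve, where the ratio drops below a predefined developmental-toxicity threshold set from pharmaceuticals of known human teratogenicity. TP is the concentration where viability falls below the same threshold. Nominal values converted to free-medium concentration by mass-balance model.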

[2] = IVIVE, rat EAD with one‐compartment PPK model; settings: oral; for EAD using PPK model, using nominal dTP Conc.: Css = dTP; for EAD using PPK model, using free medium Conc.: Css = free medium dTP
Method in brief: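 Rat one-compartment population PK model assuming 100% absorption. Total clearance was hepatic plus renal (passive glomerular filtration), with inputs of plasma unbound fraction and hepatocyte Clint (predicted or experimental). Monte Carlo simulation of 10,000 individuals gave the upper 95th percentile steady-state plasma concentration. EAD was the dose giving total Css equal to the nominal dTP or Armitage-model free medium concentration.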

[3] = IVIVE, rat EAD with httk.PBTK model; settings: oral; for EAD using Httk.PBTK model, using nominal dTP Conc.: Cmax = dTP; for EAD using Httk.PBTK model, using free medium Conc.: Cmax = free medium dTP
Method in brief: (§1)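 Reverse dosimetry used the generic PBTK model from httk R package v1.8.1: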

[4] = IVIVE, human EAD with httk.PBTK model; settings: oral
Method in brief: as §1

[5] = IVIVE, human EAD with GastroPlus pregnancy PBPK model; settings: for EAD, GP.pregancy model, Maternal plasma Cmax, free medium concentration / EAD, GP.pregancy model, Maternal plasma Cmax, nominal dTP: human pregnancy, 12 weeks gestation
[6] = cited from earlier work; for Range of all human OEDs reported: across all in vitro assays (OEDall); for Range of all human OEDs reported / Range of human OEDs estimated from most sensitive endpoints: ref OECD, 2020; for Range of human OEDs estimated from most sensitive endpoints: most sensitive endpoint in each in vitro model (OEDnarrow)
rat dams and fetuses = settings: cited from earlier work; for Developmental toxicity LEL: rat, oral repeat dosing, maternal and fetal LELs combined, ref Table 2 sources
[7] = EAD by linear extrapolation of clinical dose‐Cmax data; settings: human, linear extrapolation of clinical dose‐Cmax data from PharmaPendium
Method in brief: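 Clinical dose–plasma Cmax data for the reference teratogen were taken from PharmaPendium. Dose giving Cmax equal to the in vitro dTP concentration was found by linear extrapolation. dTP is the interpolated concentration where the ornithine/cystine ratio curve in the human iPS cell devTOX qP assay falls below the predefined threshold.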

[8] = from CALUX Min EC10 cell-total, ref OECD 2020
[9] = from UKN1 HDAC inhibition EC10, ref OECD 2020
[10] = from ZET pericardial and/or yolk oedema Total embryo EC10, ref OECD 2020
[11] = from mEST HDAC inhibition, day 10 EC10, ref OECD 2020
[12] = Sprague–Dawley, corn oil gavage, GD 6–15, ref Narotsky et al., 1994
[13] = Wistar, drinking water, GD 6–19, ref Pennanen et al. (1992)

SMILES	TP [1]	dTP [1]	EAD using PPK model, using nominal dTP Conc. [2]	EAD using PPK model, using free medium Conc. [2]	EAD using Httk.PBTK model, using nominal dTP Conc. [3]	EAD using Httk.PBTK model, using free medium Conc. [3]	EAD, Httk.PBTK model, free medium concentration [4]	EAD, Httk.PBTK model, nominal dTP [4]	EAD, GP.pregancy model, Maternal plasma Cmax, free medium concentration [5]	EAD, GP.pregancy model, Maternal plasma Cmax, nominal dTP [5]	Range of all human OEDs reported [6]	Human OED_max fu model [6, 8]	Human OED_max fu model [6, 9]	Human OED_max fu model [6, 10]	Human OED_max fu model [6, 11]	Range of human OEDs estimated from most sensitive endpoints [6]	Developmental toxicity LEL (rat dams and fetuses)	other results
CCCCCC(=O)O [HA, Hexanoic acid]	1,022 μM	838 µM	2,921.8 mg/kg/day	2,308.2 mg/kg/day	652.7 mg/kg/day	515.6 mg/kg/day	–	–	–	–	–	–	–	–	–	–	–	–
C=CCC(CCC)C(=O)O (stereo not shown) [4‐ene‐VPA, 2‐Propyl‐4‐pentenoic acid]	636 µM	611 µM	119.6 mg/kg/day	95.7 mg/kg/day	77.1 mg/kg/day	61.7 mg/kg/day	–	–	–	–	–	–	–	–	–	–	–	–
CCCCC(C)C(=O)O (stereo not shown) [MHA, 2‐Methylhexanoic acid]	1,631 μM	976 µM	924.3 mg/kg/day	573.1 mg/kg/day	331.4 mg/kg/day	205.5 mg/kg/day	176.0 mg/kg/day	285.5 mg/kg/day	36.5 mg/kg/day	59.12 mg/kg/day	2.3–928.4	2.3 mg/kg	254.8 mg/kg	55.1 mg/kg	286.3 mg/kg	2.3–286.3	–	–
C=CCCC(=O)O [PA, 4‐Pentenoic acid]	719 µM	913 µM	947.1 mg/kg/day	931.1 mg/kg/day	147.7 mg/kg/day	145.2 mg/kg/day	–	–	–	–	–	–	–	–	–	–	50 to 75 mg/kg/day	LEL: Fetal toxicity (rat dams and fetuses; [12]): 50 mg/kg/day
CCCCCC(CCC)C(=O)O (stereo not shown) [PHA, 2‐Propylheptanoic acid]	425 µM	546 µM	27.5 mg/kg/day	6.3 mg/kg/day	39.5 mg/kg/day	9.1 mg/kg/day	–	–	–	–	–	–	–	–	–	–	–	–
CCCC(CCC)C(=O)O [VPA, Valproic acid, reference compound]	318 µM	236 µM	33.3 mg/kg/day	14.3 mg/kg/day	13.5 mg/kg/day	5.8 mg/kg/day	4.5 mg/kg/day	10.4 mg/kg/day	2.7 mg/kg/day	6.4 mg/kg/day	0.11–51.9	3.2 mg/kg	3 mg/kg	2.8 mg/kg	2 mg/kg	0.11–3.2	200 mg/kg/day and 200 to 400 mg/kg/day	range of EADs derived from the in vitro dTP concentration ([5]; human, across all models, nominal and free): 2.7 to 24.4 mg/kg/day; EAD based on Clinical PK data [7]: 4.6 mg/kg/day; LEL: Fetal toxicity (rat dams and fetuses; Sprague–Dawley, GD 8–17, dose range 0–800, ref Binkerd et al., 1988): 200 mg/kg/day; LEL: Fetal toxicity (rat dams and fetuses; [12]): 200 mg/kg/day; LEL: Maternal toxicity (rat dams and fetuses; [12]): 400 mg/kg/day
CCCCC(CC)C(=O)O (stereo not shown) [EHA, 2‐Ethylhexanoic acid]	390 µM	399 µM	95.3 mg/kg/day	45.5 mg/kg/day	77.3 mg/kg/day	36.9 mg/kg/day	22.4 mg/kg/day	47.0 mg/kg/day	6.7 mg/kg/day	14.1 mg/kg/day	0.74–901.3	–	–	–	–	–	100 to 600 mg/kg/day	LEL: Fetal toxicity (rat dams and fetuses; [13]): 100 mg/kg/day; LEL: Maternal toxicity (rat dams and fetuses; [13]): 600 mg/kg/day; Human OED_max fu model ([6]; human): 4.8 mg/kg
CCCC(C)C(=O)O (stereo not shown) [MPA, 2‐Methylpentanoic acid]	–	1,248 μM	2,957.1 mg/kg/day	2,407.2 mg/kg/day	574.2 mg/kg/day	467.4 mg/kg/day	440.6 mg/kg/day	541.2 mg/kg/day	135.8 mg/kg/day	166.9 mg/kg/day	35.2–1,353.3	37.3 mg/kg	186.6 mg/kg	84.5 mg/kg	261.1 mg/kg	37.3–261.1	188 mg/kg/day	LEL: Maternal toxicity (rat dams and fetuses; [12]): 188 mg/kg/day
CCC(CC)C(=O)O [EBA, 2‐Ethylbutyric acid]	–	1,071 μM	2,708.3 mg/kg/day	2,260.4 mg/kg/day	517.4 mg/kg/day	431.8 mg/kg/day	404.5 mg/kg/day	484.7 mg/kg/day	127.8 mg/kg/day	153.2 mg/kg/day	34.4–826.6	35.8 mg/kg	161.4 mg/kg	53.3 mg/kg	357.8 mg/kg	35.8–357.8	150 mg/kg/day	–
CCCC(C)(C)C(=O)O [DMPA, 2,2‐Dimethylpentanoic acid]	1,745 μM	784 µM	936.6 mg/kg/day	505.8 mg/kg/day	388.3 mg/kg/day	209.7 mg/kg/day	–	–	–	–	–	–	–	–	–	–	–	–
